Variants at the floor of the assay were thinned out.
B1: tRNA (parent)
chain: GUUCCGUUGGCGUAAUGGUAACGCGUCUCCCUCCUAAGGAGAAGACUGCGGGUUCGAGUCCCGUACGGAACG

Variants of: B1
Experiment: yeast fitness relative to wild type (ratio to wild type); higher = fitter; tRNA-Arg(CCU), competitive growth, 37 C, YPD
In short: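 Gene amplicons from the start population and from each of six end populations were read by 100-nucleotide paired-end sequencing. Those end populations came from pooled Saccharomyces cerevisiae strains carrying tRNA-Arg(CCU) gene variants at the native locus, competed in YPD at 37°C for 24 hours. Fitness relative to wild type was worked out from changes in genotype frequencies. Genotypes needed ≥ 100 starting reads, and estimates < 0.5 were set to 0.5.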

Variant	yeast fitness
GUUCCGUUGGCGUAAUGGUAACGCGUCUCCCUCCUAAGGAGAAGACCGCGGGUUCGAGUCUCGUUUGGAACG [U47C C61U A65U C66U]	≤ 0.5
GUUCCGUUGGCGUAAUGGUAACGCGACUCCCUCCUAAGGAGAAGACUGCGGGUUCGAGUCCCGUGCGGAACG [U26A A65G]	0.822
GUUACGUUGGCGUAAUGGUAACGCGUCUCCCUCCUAAGGAGAAGAUUGCGGGUUCGCGUCCCGUACGGAACG [C4A C46U A57C]	0.529
GAUCCGUUGGCGUAAUGCUAACACCUCUCCCUCCUAGGGAGACGACUGCGGGUUGGAGUCCCGUACGAAACG [U2A G18C G23A G25C A37G A43C C55G G68A]	0.558
GUUCCGUUGGCGUAAUGGUAACGCGUCUCCCUGCUAAGGAGCAGACUGCGGGUUCGAGUCCCGUACGGAACG [C33G A42C]	0.675
GUUCAGUUGGCGUAAUGGUAACGCGUCUCCCUACUAAGGAGAAGACUGCGGGUUCGAGUCCCGUUCGGAACG [C5A C33A A65U]	≤ 0.5
GUUCCGUUGACGUAAUGGUAACGCGUCUCCCUCCUAAGGAGAAGACUGCGGGUUCGAGUCCCGUACAGAACG [G10A G67A]	0.75
GUUCCGUUGGCGUAAUGGUAACGCGUCUCCCUCCUACGGAGAAGACUGCGGGUUCGAGUCCCGUAUGGAACG [A37C C66U]	0.75
GUUGCGUUGGCGUAAUGGUAACGCGUCUCCCUCCUAAGGAGAAGAUUACGGGUUCGAGUCCCGUACGGAACG [C4G C46U G48A]	1.04
GUUCCGUUGGCGUAAAGGUAACCCGUCUUCGUCCUAAGGAGAAGACAGCGGGUUCGAGUCCCGUACGGAACG [U16A G23C C29U C31G U47A]	≤ 0.5
GUUCCGUUGGCGUAAUGGUAACGCGUCUCCCUCCUAAGGAGAAGACUGUGGGUUCGAGUCGCGUACGGAACG [C49U C61G]	0.689
GUUCCGUUGGCGUAAUGGUAACGCGUCUCCCUCCUGAGCAGAAGACUGCGGGUUCGAGUCCCGUACGGAACG [A36G G39C]	0.787
GUUCCGUUGGCGUAACGGUAACGCGUCUCCCUCCUAAGGAGAAGACUGCGGGUUCAAGUCCCGUACGGUACG [U16C G56A A69U]	0.799
GUUCUGUUGGCGUCAUGGUAACGCGUUUCCCUGCUAAGGAGAAGACUGCGGGUUGGAGUCUCGUACGGAACG [C5U A14C C27U C33G C55G C61U]	≤ 0.5
GUUCCGUUGGCGUAAUGGCAACGCGUCUCCCUCCUAAGGAGAAGACUGCGGGUUCGCGUCACGUACGGAACG [U19C A57C C61A]	≤ 0.5
GGUCCGUUGGCGUAGUAGUAACGCGUCUCCCUCCUAAGGAGAAGACUGCGGGUUCGAGUCCCGUACGGAACG [U2G A15G G17A]	≤ 0.5
GUUCCGUUGGCGUAAUGGUAUCGCGUCUCCUUCCUAAGGAGAAGACUGCGGGUUCGAGUCCCGUACGGAACG [A21U C31U]	0.717
GUUCCGUUGGCGUAAUGGUUACGCGUCUCCCUCCUAAGGAGAAGACUGCGGGUUCGAGUCCCGUUCGGACCG [A20U A65U A70C]	0.568
GUUCCGUUGGCGUAAUGGUAACGCGUCUCCGUCCUAAGGAGAGGACUGUGGGUUCGAGUCCCGUACGACACG [C31G A43G C49U G68A A69C]	≤ 0.5

Variant	yeast fitness
GUUCCGUUGACGUAAAGGUAACGCGUCUCCCUCCUAAAGAGAAGACUGCGGGUUCGAGUCCCGCACGGAACG [G10A U16A G38A U64C]	≤ 0.5
GUUCCGUUGGCGUAAUGGUAACGCGUCUCCCUCAUAAGGAGCAGUCUGCGGGUUCGAGUCCCGUUCGGAACG [C34A A42C A45U A65U]	≤ 0.5
GUUCCGAUGGCGUAAUGGUAACGCGUCUCCCUCCUAAGGACAAGACUGCGGGUUCGAGUCCCCUUCGGAACG [U7A G41C G63C A65U]	≤ 0.5
GUUCCCUUGGCAUAAUGGUAACGCGUCUCGCUCCUUAGGAGCAGACUGCGGGUUCGAGUCCCGUACGGAACG [G6C G12A C30G A36U A42C]	≤ 0.5
GUUCCGUUGGGGUAGUGGUAACGCGACUCCCACCUAAAGCGAAGACUGCGGGUUCGAAUCCCGUACGGAACG [C11G A15G U26A U32A G38A A40C G58A]	≤ 0.5
GUUCCCUUGGCGUCAUGGUACCGCGUCUCCCUCCUAAGGAGGAGACUGCGGGUUCGAGUCCCGUACGGAGCG [G6C A14C A21C A42G A70G]	≤ 0.5
GUUCCGUUGGCGUAACGGUAAAGCGUCUCCCUCCUAAGGAGAAGACUGCGGGCUCGAGUCCCGUAGGGUACG [U16C C22A U53C C66G A69U]	≤ 0.5
GUUCCGUUGGCGUAAUGGUAACGCGUCUCCCUCCUAAGGAGAAGACUGCGGGUUCGAGUCCCGUACUGAUCG [G67U A70U]	0.933
GUUCCGUUGGCGUAAUGGUAACGCGUCUCCCUCCUCAGGAGAAGACUGCGGGUUCGAGUCCCGUACGCAACG [A36C G68C]	0.591
GUUCCGUUGGCAUAAUGGUAACGGGUCUACCUCCUAAGGAGAAGACUGCGGGUUUGAGUCGCGUGCGAAACG [G12A C24G C29A C55U C61G A65G G68A]	≤ 0.5
GUUCCGUUGGCGUAAUGGUAACGCGUCUCCCUCCUUAGGAGAAGACUGUGGGUCCGAGUCCCGUACGGAACG [A36U C49U U54C]	≤ 0.5
GUUCCGAUGGCGUAAUGGUGACGCGUCUCCUUCCUAAGGAGAAGACUGCGGGUUCGCGUCCCGUUCGGAACG [U7A A20G C31U A57C A65U]	≤ 0.5
GUUCCGUUGGCGUAAUGGUAACGCGUCUCCCUUCUAAGGAGAGGACUGCGGGUUCGAGUCCCGUACGGAACG [C33U A43G]	0.672
GUUCCGCUGGCGUUAUGGUAACGGGUCUCUCUCCUAAGGAGAGGACUGCGGGUUCGAGUCCCGUACGGAACG [U7C A14U C24G C30U A43G]	≤ 0.5
GUUCCGUCAGCGUAAUGGUAACGCGUCUCCCUCCUAAGGCGAAGACUGCGGGUUCGAGUCCCGUACGGAACG [U8C G9A A40C]	0.672
GUUCCGUUGACGUAAUGGUAACGCGUCUCCCUCCUAAGGAGAAGACUCCGGGUUCGAGUCCCGUACGGAACG [G10A G48C]	0.733
GUUCCGUUGGCGUAAUGGUGGCGCGUCUCCCUCCUAACGAGAAGACUGCCGGUUCGAGUCCCGUACGGAACG [A20G A21G G38C G50C]	≤ 0.5
GUUCCGUCGGCGUAAUGGUAACGCGUCUCCCUCCUAAGGAGAAGACUGCAGGUUCGAGUCCCGUCCGGAACG [U8C G50A A65C]	0.603
GUUCCGUUGGCGUAAUGGUAUCGCGUCUCCUUCCUAAGGAGAAGACUGCGGAUUCGAGUCCCGUACGGAACG [A21U C31U G52A]	0.602

Source: the RNAGym collection of RNA variant scans (doi:10.1126/science.aae0568)
